Measured values reported in ChEMBL document CHEMBL4402598, “Design and Synthesis of Bitopic 2-Phenylcyclopropylmethylamine (PCPMA) Derivatives as Selective Dopamine D3 Receptor Ligands” (J Med Chem, 2020).

Tests used:
D(1B) dopamine receptor = D(1B) dopamine receptor (Homo sapiens, UniProt P21918); test: Displacement of [3H]-SCH23390 from recombinant human D5 receptor transiently expressed in HEKT cell membranes measured after 90 mins by microbeta scintillation counting method
D(1A) dopamine receptor = D(1A) dopamine receptor (Homo sapiens, UniProt P21728); test: Displacement of [3H]-SCH23390 from recombinant human D1 receptor transiently expressed in HEKT cell membranes measured after 90 mins by microbeta scintillation counting method
D(2) dopamine receptor = D(2) dopamine receptor (Homo sapiens, UniProt P14416); test: Displacement of [3H]-N-methylspiperone from recombinant human D2 receptor stably expressed in fibroblast cell membranes measured after 90 mins by microbeta scintillation counting method
[1] = biological target: T1, 5-hydroxytryptamine receptor 2C (Homo sapiens, UniProt P28335); test: Displacement of [3H]-Mesulergine from recombinant human 5HT2C receptor expressed in HEKT cell membranes measured after 90 mins by microbeta scintillation counting method
T1 sequence (P28335 whole entry): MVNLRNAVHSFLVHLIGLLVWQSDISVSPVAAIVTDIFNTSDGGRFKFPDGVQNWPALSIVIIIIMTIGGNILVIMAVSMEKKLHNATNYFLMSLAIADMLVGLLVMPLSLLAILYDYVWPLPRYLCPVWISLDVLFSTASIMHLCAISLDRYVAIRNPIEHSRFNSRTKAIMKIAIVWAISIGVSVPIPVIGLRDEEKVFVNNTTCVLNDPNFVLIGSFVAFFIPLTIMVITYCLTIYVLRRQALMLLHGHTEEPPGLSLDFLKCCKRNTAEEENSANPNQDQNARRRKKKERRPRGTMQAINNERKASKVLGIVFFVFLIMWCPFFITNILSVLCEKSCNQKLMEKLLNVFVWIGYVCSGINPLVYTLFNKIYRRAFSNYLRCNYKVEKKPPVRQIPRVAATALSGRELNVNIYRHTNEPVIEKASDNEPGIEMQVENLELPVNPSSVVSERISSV

D(4) dopamine receptor = biological target: T2, D(4) dopamine receptor (Homo sapiens, UniProt P21917); test: Displacement of [3H]-N-methylspiperone from recombinant human D4 receptor stably expressed in HEK cell membranes measured after 90 mins by microbeta scintillation counting method
T2 sequence (P21917 whole entry): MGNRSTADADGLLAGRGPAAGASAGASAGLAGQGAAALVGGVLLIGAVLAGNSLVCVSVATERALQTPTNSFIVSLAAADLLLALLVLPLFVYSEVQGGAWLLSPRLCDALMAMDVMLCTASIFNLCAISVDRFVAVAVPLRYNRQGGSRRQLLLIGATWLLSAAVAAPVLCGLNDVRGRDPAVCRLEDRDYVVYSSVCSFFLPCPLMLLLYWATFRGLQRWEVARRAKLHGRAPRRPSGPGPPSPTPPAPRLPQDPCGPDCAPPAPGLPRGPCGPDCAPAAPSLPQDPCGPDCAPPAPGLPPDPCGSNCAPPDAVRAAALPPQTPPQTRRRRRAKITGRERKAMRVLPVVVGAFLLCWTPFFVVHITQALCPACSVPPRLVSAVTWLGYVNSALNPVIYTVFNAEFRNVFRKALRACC

D(3) dopamine receptor = D(3) dopamine receptor (Homo sapiens, UniProt P35462); test: Displacement of [3H]-N-methylspiperone from recombinant human D3 receptor (unknown origin) measured after 90 mins by microbeta scintillation counting method
[2] = biological target: 5-hydroxytryptamine receptor 2B (Homo sapiens, UniProt P41595); test: Agonist activity at 5HT2B receptor (unknown origin) expressed in HEK293 cells co-expressing Gq assessed as induction of calcium mobilization measured at 1 sec interval for 60 secs by Fluo-4 calcium dye based FLIPR assay; type: cell-based; conditions: hek293, 1 min
[3] = biological target: T1, 5-hydroxytryptamine receptor 2C; test: Antagonist activity at human 5HT2C receptor stably expressed in HEK293 cells co-expressing Gq assessed as inhibition of 5-HT-induced calcium mobilization preincubated for 15 mins followed by 5-HT addition and measured at 1 sec interval for 60 secs by Fluo-4 calcium dye based FLIPR assay; type: functional, cell-based
In short: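 5-HT2C stably transfected HEK293 cells, loaded with Fluo-4 Direct (HBSS, 20 mM HEPES pH 7.4, 2.5 mM probenecid; 50 min 37 °C, 10 min room temperature). Test compound added, then 5-HT (final 1 nM) 15 min later.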

[4] = biological target: 5-hydroxytryptamine receptor 2A (Homo sapiens, UniProt P28223); test: Agonist activity at 5HT2A receptor (unknown origin) expressed in HEK293 cells co-expressing Gq assessed as induction of calcium mobilization measured at 1 sec interval for 60 secs by Fluo-4 calcium dye based FLIPR assay; type: cell-based; conditions: hek293, 1 min
Chain of 5-hydroxytryptamine receptor 2A (P28223 whole entry): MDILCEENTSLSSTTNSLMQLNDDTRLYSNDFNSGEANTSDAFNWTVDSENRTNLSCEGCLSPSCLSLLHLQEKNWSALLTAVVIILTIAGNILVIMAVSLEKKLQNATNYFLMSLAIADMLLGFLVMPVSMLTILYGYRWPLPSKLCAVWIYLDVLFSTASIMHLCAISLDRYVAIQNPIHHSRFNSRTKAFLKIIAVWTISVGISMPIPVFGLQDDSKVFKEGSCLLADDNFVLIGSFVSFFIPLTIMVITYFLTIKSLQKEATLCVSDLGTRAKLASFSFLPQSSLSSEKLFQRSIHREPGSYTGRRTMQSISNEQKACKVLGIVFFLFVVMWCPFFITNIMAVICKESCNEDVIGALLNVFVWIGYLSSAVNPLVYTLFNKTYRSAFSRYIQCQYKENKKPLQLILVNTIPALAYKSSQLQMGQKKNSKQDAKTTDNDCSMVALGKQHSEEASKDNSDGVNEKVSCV

Chain of D(3) dopamine receptor (P35462 whole entry): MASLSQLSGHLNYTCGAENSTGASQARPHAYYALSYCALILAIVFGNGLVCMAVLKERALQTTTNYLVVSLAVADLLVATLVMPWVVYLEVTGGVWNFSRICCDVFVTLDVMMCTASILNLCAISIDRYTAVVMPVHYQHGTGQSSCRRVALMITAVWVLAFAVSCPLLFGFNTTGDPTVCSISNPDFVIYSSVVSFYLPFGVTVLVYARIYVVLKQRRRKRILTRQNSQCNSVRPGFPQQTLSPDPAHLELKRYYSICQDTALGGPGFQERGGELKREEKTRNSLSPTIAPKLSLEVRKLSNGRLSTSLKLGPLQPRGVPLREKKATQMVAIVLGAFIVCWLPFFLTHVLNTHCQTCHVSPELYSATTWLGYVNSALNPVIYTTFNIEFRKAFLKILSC
Chain of D(2) dopamine receptor (P14416 whole entry): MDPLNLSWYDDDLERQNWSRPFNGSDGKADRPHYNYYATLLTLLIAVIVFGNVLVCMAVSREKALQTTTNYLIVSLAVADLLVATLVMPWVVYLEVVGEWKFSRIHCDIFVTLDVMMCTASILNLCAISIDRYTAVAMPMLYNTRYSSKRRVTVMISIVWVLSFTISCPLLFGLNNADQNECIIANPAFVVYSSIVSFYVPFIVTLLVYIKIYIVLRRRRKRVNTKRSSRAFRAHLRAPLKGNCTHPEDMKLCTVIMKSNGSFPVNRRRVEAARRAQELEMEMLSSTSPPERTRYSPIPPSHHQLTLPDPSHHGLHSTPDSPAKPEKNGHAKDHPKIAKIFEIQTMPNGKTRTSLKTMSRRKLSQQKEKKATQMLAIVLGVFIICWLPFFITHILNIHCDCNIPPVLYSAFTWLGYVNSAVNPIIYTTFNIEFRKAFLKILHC
Chain of D(1A) dopamine receptor (P21728 whole entry): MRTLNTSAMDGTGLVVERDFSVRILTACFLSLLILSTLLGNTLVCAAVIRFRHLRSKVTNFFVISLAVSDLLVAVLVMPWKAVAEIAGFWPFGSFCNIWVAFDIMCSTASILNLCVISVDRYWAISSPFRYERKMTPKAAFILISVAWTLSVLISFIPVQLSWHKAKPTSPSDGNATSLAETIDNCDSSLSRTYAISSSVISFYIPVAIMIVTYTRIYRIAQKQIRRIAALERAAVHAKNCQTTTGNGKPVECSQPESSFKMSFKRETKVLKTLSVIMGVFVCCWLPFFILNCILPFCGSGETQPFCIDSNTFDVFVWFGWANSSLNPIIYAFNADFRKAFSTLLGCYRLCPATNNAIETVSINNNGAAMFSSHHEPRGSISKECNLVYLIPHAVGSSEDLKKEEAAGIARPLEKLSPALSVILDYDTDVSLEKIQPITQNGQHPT
Chain of D(1B) dopamine receptor (P21918 whole entry): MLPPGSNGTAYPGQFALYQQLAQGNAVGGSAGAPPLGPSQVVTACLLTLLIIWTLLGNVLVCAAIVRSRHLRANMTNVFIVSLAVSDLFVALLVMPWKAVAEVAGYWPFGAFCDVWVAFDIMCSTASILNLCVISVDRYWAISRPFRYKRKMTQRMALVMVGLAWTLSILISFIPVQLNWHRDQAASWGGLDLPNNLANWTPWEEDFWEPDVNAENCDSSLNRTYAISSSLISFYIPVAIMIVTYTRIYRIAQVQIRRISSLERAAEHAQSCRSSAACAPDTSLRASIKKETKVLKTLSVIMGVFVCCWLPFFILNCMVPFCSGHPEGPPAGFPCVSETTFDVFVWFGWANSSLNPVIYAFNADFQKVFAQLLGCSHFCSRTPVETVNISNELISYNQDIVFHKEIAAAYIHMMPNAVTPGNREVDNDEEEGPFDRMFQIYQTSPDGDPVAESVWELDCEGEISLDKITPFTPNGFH
Chain of 5-hydroxytryptamine receptor 2B (P41595 whole entry): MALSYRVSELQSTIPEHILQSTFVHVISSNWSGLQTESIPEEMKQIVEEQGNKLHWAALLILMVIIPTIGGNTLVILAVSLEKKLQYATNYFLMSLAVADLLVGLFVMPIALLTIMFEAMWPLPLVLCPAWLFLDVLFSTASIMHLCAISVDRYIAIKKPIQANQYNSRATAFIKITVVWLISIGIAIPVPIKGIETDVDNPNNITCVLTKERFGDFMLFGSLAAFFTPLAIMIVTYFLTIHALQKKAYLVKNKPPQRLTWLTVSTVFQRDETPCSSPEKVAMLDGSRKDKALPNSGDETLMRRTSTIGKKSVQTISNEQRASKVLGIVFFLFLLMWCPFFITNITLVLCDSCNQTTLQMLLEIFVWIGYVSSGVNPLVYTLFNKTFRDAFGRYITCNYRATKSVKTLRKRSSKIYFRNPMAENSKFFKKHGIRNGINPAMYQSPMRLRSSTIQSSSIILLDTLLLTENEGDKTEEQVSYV

Structure (SMILES)	Ki (D(1B) dopamine receptor)	Ki (D(1A) dopamine receptor)	Ki (D(2) dopamine receptor)	Ki [1]	Ki (D(4) dopamine receptor)	Ki (D(3) dopamine receptor)	Activity [2]	IC50 [3]	Activity [4]
COc1ccc(F)cc1C1CC1CN(CCCSc1nnc(-c2ccccc2)n1C)C(C)C (stereo not given)	> 5000 nM	> 5000 nM	513 nM	495 nM	326 nM	105 nM	–	–	–
CCCN(CCCSc1nnc(-c2ccccc2)n1C)CC1CC1c1cc(F)ccc1OC (stereo not given)	> 5000 nM	1670 nM	1160 nM	412 nM	85.8 nM	87.1 nM	–	–	–
CCCN(CCCSc1nnc(-c2ccccc2)n1C)CC1CC1c1cc(Cl)ccc1OC (stereo not given)	> 5000 nM	1920 nM	233 nM	535 nM	130 nM	36.7 nM	–	–	–
CCN(CCCSc1nnc(-c2ccccc2)n1C)CC1CC1c1cc(Cl)ccc1OC (stereo not given)	> 5000 nM	1510 nM	238 nM	203 nM	241 nM	31.6 nM	–	–	–
CCCN(CCCCNC(=O)c1ccc2ccccc2c1)CC1CC1c1cccc(F)c1 (stereo not given)	> 5000 nM	1310 nM	4820 nM	165 nM	1300 nM	26.7 nM	–	–	–
CCCN(CCCCNC(=O)c1ccc2ccccc2c1)CC1CC1c1ccc(F)cc1 (stereo not given)	> 5000 nM	992 nM	5620 nM	238 nM	2170 nM	55.8 nM	–	–	–
CCN(CCCCNC(=O)c1cc2ccccc2[nH]1)CC1CC1c1cc(F)ccc1OC (stereo not given)	> 5000 nM	1080 nM	380 nM	49 nM	220 nM	23.4 nM	–	–	–
COc1ccc(Cl)cc1C1CC1CN(CCCSc1nnc(-c2ccccc2)n1C)CC1CC1 (stereo not given)	> 5000 nM	636 nM	216 nM	274 nM	163 nM	23.7 nM	–	–	–
CCCN(CCCCNC(=O)c1ccc(-c2ccccn2)cc1)CC1CC1c1ccc(F)cc1 (stereo not given)	> 5000 nM	3630 nM	> 5000 nM	2170 nM	2880 nM	106 nM	–	–	–

Next, values leading:

Ki (D(1B) dopamine receptor)	Ki (D(1A) dopamine receptor)	Ki (D(2) dopamine receptor)	Ki [1]	Ki (D(4) dopamine receptor)	Ki (D(3) dopamine receptor)	Activity [2]	IC50 [3]	Activity [4]	Structure (SMILES)
10500 nM	1460 nM	5930 nM	219 nM	1610 nM	45.7 nM	–	–	–	CCCN(CCCCNC(=O)c1cc2ccccc2[nH]1)CC1CC1c1ccc(F)cc1 (stereo not given)
> 5000 nM	1070 nM	1230 nM	50.1 nM	851 nM	–	Not Active	860 nM	Active	CCCN(CCCCNC(=O)c1ccc(-c2ccccn2)cc1)C[C@H]1C[C@@H]1c1cc(F)ccc1OC.Cl
789 nM	871 nM	507 nM	68 nM	376 nM	11.2 nM	–	–	–	CCCN(CCCCNC(=O)c1cc2ccccc2[nH]1)CC1CC1c1cc(F)ccc1OC (stereo not given)
8670 nM	940 nM	4010 nM	136 nM	1320 nM	15.5 nM	–	–	–	CCCN(CCCCNC(=O)c1ccc2ccccc2c1)CC1CC1c1cccc(Cl)c1 (stereo not given)
1100 nM	930 nM	1120 nM	85 nM	945 nM	26.9 nM	–	–	–	CCCN(CCCCNC(=O)c1ccc2ccccc2c1)CC1CC1c1cc(Cl)ccc1OC (stereo not given)
571 nM	1980 nM	408 nM	49 nM	553 nM	23.4 nM	–	–	–	CCN(CCCCNC(=O)c1ccc2ccccc2c1)CC1CC1c1cc(Cl)ccc1OC (stereo not given)
2200 nM	967 nM	1080 nM	63.1 nM	844 nM	14.5 nM	–	–	–	CCCN(CCCCNC(=O)c1ccc2ccccc2c1)CC1CC1c1cc(F)ccc1OC (stereo not given)
5580 nM	832 nM	> 5000 nM	898 nM	2330 nM	26.5 nM	–	–	–	CCCN(CCCCNC(=O)c1ccc(-c2ccccn2)cc1)CC1CC1c1cccc(Cl)c1 (stereo not given)
8190 nM	1280 nM	> 5000 nM	1310 nM	2070 nM	33.1 nM	–	–	–	CCCN(CCCCNC(=O)c1cc2ccccc2[nH]1)CC1CC1c1ccc(C(F)(F)F)cc1 (stereo not given)
1720 nM	986 nM	407 nM	57.5 nM	385 nM	15 nM	–	–	–	CCN(CCCCNC(=O)c1ccc2ccccc2c1)CC1CC1c1cc(F)ccc1OC (stereo not given)
5800 nM	1710 nM	> 5000 nM	1260 nM	215 nM	43 nM	–	–	–	CCCN(CCCCNC(=O)c1ccc2ccccc2c1)CC1CC1c1ccc(C(F)(F)F)cc1 (stereo not given)
4230 nM	818 nM	1420 nM	85.1 nM	575 nM	11.5 nM	–	–	–	CCCN(CCCCNC(=O)c1cc2ccccc2[nH]1)CC1CC1c1cc(Cl)ccc1OC (stereo not given)
6110 nM	509 nM	4610 nM	179 nM	1590 nM	32.6 nM	–	–	–	CCCN(CCCCNC(=O)c1ccc2ccccc2c1)CC1CC1c1ccc(Cl)cc1 (stereo not given)
7700 nM	1420 nM	> 5000 nM	2360 nM	2170 nM	23.4 nM	–	–	–	CCCN(CCCCNC(=O)c1ccc(-c2ccccn2)cc1)CC1CC1c1ccc(C(F)(F)F)cc1 (stereo not given)
